According to ChEMBL document CHEMBL1932930, “Synthesis and biological assessment of novel 2-thiazolylhydrazones and computational analysis of their recognition by monoamine oxidase B” (Eur J Med Chem, 2012):

B1: Amine oxidase [flavin-containing] B (Homo sapiens) (protein)
chain: MSNKCDVVVVGGGISGMAAAKLLHDSGLNVVVLEARDRVGGRTYTLRNQKVKYVDLGGSYVGPTQNRILRLAKELGLETYKVNEVERLIHHVKGKSYPFRGPFPPVWNPITYLDHNNFWRTMDDMGREIPSDAPWKAPLAEEWDNMTMKELLDKLCWTESAKQLATLFVNLCVTAETHEVSALWFLWYVKQCGGTTRIISTTNGGQERKFVGGSGQVSERIMDLLGDRVKLERPVIYIDQTRENVLVETLNHEMYEAKYVISAIPPTLGMKIHFNPPLPMMRNQMITRVPLGSVIKCIVYYKEPFWRKKDYCGTMIIDGEEAPVAYTLDDTKPEGNYAAIMGFILAHKARKLARLTKEERLKKLCELYAKVLGSLEALEPVHYEEKNWCEEQYSGGCYTTYFPPGILTQYGRVLRQPVDRIYFAGTETATHWSGYMEGAVEAGERAAREILHAMGKIPEDEIWQSEPESVDVPAQPITTTFLERHLPSVPGLLRLIGLTTIFSATALGFLAHKRGLLVRV
B2: Amine oxidase [flavin-containing] A (Homo sapiens) (protein)
chain: MENQEKASIAGHMFDVVVIGGGISGLSAAKLLTEYGVSVLVLEARDRVGGRTYTIRNEHVDYVDVGGAYVGPTQNRILRLSKELGIETYKVNVSERLVQYVKGKTYPFRGAFPPVWNPIAYLDYNNLWRTIDNMGKEIPTDAPWEAQHADKWDKMTMKELIDKICWTKTARRFAYLFVNINVTSEPHEVSALWFLWYVKQCGGTTRIFSVTNGGQERKFVGGSGQVSERIMDLLGDQVKLNHPVTHVDQSSDNIIIETLNHEHYECKYVINAIPPTLTAKIHFRPELPAERNQLIQRLPMGAVIKCMMYYKEAFWKKKDYCGCMIIEDEDAPISITLDDTKPDGSLPAIMGFILARKADRLAKLHKEIRKKKICELYAKVLGSQEALHPVHYEEKNWCEEQYSGGCYTAYFPPGIMTQYGRVIRQPVGRIFFAGTETATKWSGYMEGAVEAGERAAREVLNGLGKVTEKDIWVQEPESKDVPAVEITHTFWERNLPSVSGLLKIIGFSTSVTALGFVLYKYKLLPRS

Assays:
[1] = substrate: NCCc1ccc(O)cc1; test: Activity of human recombinant MAO-B expressed in baculovirus infected BTI-TN-5B1-4 insect cells assessed as hydrogen peroxide production after 15 mins by fluorimetric method
How it was run: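 Microsomal hMAO-B (specific activity 22 nmol p-tyramine/min/mg protein), adjusted to oxidize 165 pmol p-tyramine/min in controls. It was preincubated 15 min at 37 °C with drug in 0.05 M sodium phosphate pH 7.4, then started with 1 mM p-tyramine (final). Resorufin fluorescence (ex 545/em 590) from Amplex Red/peroxidase was read over 15 min at 37 °C, in the dark. Controls used DMSO vehicle.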

[2] = substrate: NCCc1ccc(O)cc1; test: Activity of human recombinant MAO-A expressed in baculovirus infected BTI-TN-5B1-4 insect cells assessed as hydrogen peroxide production after 15 mins by fluorimetric method
How it was run: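 Microsomal hMAO-A (specific activity 150 nmol p-tyramine/min/mg protein), dosed to oxidize 165 pmol p-tyramine/min in controls. It was preincubated 15 min at 37 °C in 0.05 M sodium phosphate pH 7.4 with test drug, then started with 1 mM p-tyramine (final). H2O2 was read as Amplex Red/peroxidase resorufin fluorescence (ex 545/em 590) over 15 min at 37 °C, in the dark.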

Row | Protein | Km [1] [µM] | Vmax [1] [µmol/min/mg] | Km [2] [µM] | Vmax [2] [µmol/min/mg]
1 | B1 | 105 | 0.0289 | – | –
2 | B2 | – | – | 514 | 0.301
